Data on ten molecules can be found in ChEMBL document CHEMBL2057186, “Application of the bicyclo[1.1.1]pentane motif as a nonclassical phenyl ring bioisostere in the design of a potent and orally active γ-secretase inhibitor” (J Med Chem, 2012).

The IC50 is the concentration that inhibits the measured activity by half. A low value points to greater potency in that assay. For orientation: efflux ratio means a quotient of directional permeabilities that is used to spot active efflux. The term Papp A→B denotes the apparent permeability from the apical to the basolateral side of a cell layer.

Values after ≈ are worked out from the molar mass of the structure shown.

One series has as its target Gamma-secretase. Kind of series: Inhibition of gamma secretase-mediated amyloid beta42 production in human H4 cells expressing human wild-type APP.
For another series, the species on record is Homo sapiens. Kind of series: Selectivity for human gamma-seretase over notch signalling protein.
The next series deals with P-gp. The series is described as follows: Efflux ratio of apparent permeability from basal to apical side to apical to basal side of MDCK cells expressing human P-gp. The series is classed as ADME, cell-based, Canis lupus familiaris. The following applies: dog, MDCK-MDR1. In outline: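 Monolayers were MDCK cells transfected with the human P-glycoprotein (MDR1) gene. Permeability was measured basolateral-to-apical and apical-to-basolateral, and the BA/AB ratio was reported.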

A short description of series [1]: Kinetic solubility of the solubility of the compound at pH 6.5. The following applies: buffer, read-out: Kinetic_solubility. In kind it is physicochemical. Put shortly:
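Kinetic solubility was measured in aqueous buffer at pH 6.5.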

Series [2] is described as follows: Apparent permeability from apical to basal side of dog RRCK cells. In kind it is ADME, cell-based, Canis lupus familiaris, MDCKII-LE. The following applies: MDCK. In outline:
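Absorptive (A to B) permeability was measured in RRCK cells, a Madin–Darby canine kidney subline isolated for low transporter activity. It estimates intrinsic passive permeability.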

`N#Cc1ccc(CN([C@H](CCC(F)(F)F)C(N)=O)S(=O)(=O)c2ccc(Cl)cc2)cc1`: the IC50 on Gamma-secretase came out at 1.04 nM. The Selectivity Index in the series filed under Homo sapiens was found to be 570. Also, the efflux ratio in the series on P-gp is 2.05. Besides, the solubility kinetic in series [1] turned out to be 44.5 µM (≈ 20.5 µg/mL). Also, the apparent permeability from apical to basolateral (Papp A→B) in series [2] was found to be 19.7 ×10⁻⁶ cm/s.
Consider `N#C[C@H]1C[C@H](CN([C@H](CCC(F)(F)F)C(N)=O)S(=O)(=O)c2ccc(Cl)cc2)C1`, for which, on Gamma-secretase, 16.4 nM corresponded to half-maximal inhibition (IC50). The Papp A→B in series [2] came to 24.9 ×10⁻⁶ cm/s.
The corresponding values for `N#C[C@H]1C[C@@H]1CN([C@H](CCC(F)(F)F)C(N)=O)S(=O)(=O)c1ccc(Cl)cc1` are 6.92 nM and 21.5 ×10⁻⁶ cm/s.
On to `N#Cc1ccc(CN([C@H](CCC(F)(F)F)C(N)=O)S(=O)(=O)c2ccc(Cl)cc2)c(F)c1`, for which half-maximal inhibition against Gamma-secretase (IC50) was put at 1.77 nM. Besides, the efflux ratio with P-gp was 1.71. For the same molecule, the solubility kinetic in series [1] was found to be 6.8 µM (≈ 3.25 µg/mL). Besides, in series [2], the Papp A→B is 18.7 ×10⁻⁶ cm/s.
The molecule `N#CCCCN([C@H](CCC(F)(F)F)C(N)=O)S(=O)(=O)c1ccc(Cl)cc1` showed an IC50 against Gamma-secretase of 87.1 nM. In series [2], the Papp A→B came out at 27.6 ×10⁻⁶ cm/s.
The corresponding values for `N#CCCN([C@H](CCC(F)(F)F)C(N)=O)S(=O)(=O)c1ccc(Cl)cc1` are 22.5 nM and 10.2 ×10⁻⁶ cm/s.
The corresponding values for `N#CC1(CN([C@H](CCC(F)(F)F)C(N)=O)S(=O)(=O)c2ccc(Cl)cc2)CC1` are 9.6 nM and 29.9 ×10⁻⁶ cm/s.
On Gamma-secretase, `C[C@]1(C#N)C[C@H](CN([C@H](CCC(F)(F)F)C(N)=O)S(=O)(=O)c2ccc(Cl)cc2)C1` returned an IC50 of 58.7 nM. For the same molecule, the Papp A→B in series [2] was determined as 21.8 ×10⁻⁶ cm/s.
In the same order, the values of `N#C[C@@H]1C[C@H]1CN([C@H](CCC(F)(F)F)C(N)=O)S(=O)(=O)c1ccc(Cl)cc1` are 14.7 nM and 9.94 ×10⁻⁶ cm/s.
The corresponding values for `N#C[C@H]1CC[C@H](CN([C@H](CCC(F)(F)F)C(N)=O)S(=O)(=O)c2ccc(Cl)cc2)CC1` (stereo in doubt; 21) are 2.75 nM and 15.7 ×10⁻⁶ cm/s.
